# Shown are actives, neighbours in structure and some others; about 4% of the full set was active somewhere.
# Yeast growth inh: reduces growth of yeast BB579 in restrictive medium; S. cerevisiae BB579 growth, OD615, 48 h; inhibition, % at 10 µM; actives 0.51% (n = 140,000); AID 804;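 active means inhibition above a set limit, 3 SD over the mean compound inhibition, cut at about 44% in these data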
#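 Material: Saccharomyces cerevisiae DeaD strain BB579, replicative lifespan model yeast; buffer or medium: CSMM-D restrictive synthetic medium containing dextrose (glucose); compound: 10 µM single dose, DMSO 0.25%; timing: 48 h compound exposure at 30 °C after 4 h preincubation; signal: turbidity as optical density at 615 nm; benchmarks: positive control amphotericin B 10 µg/mL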
# INS promoter inh: TRM-6 insulin promoter activity inhibition; actives 0.9% (n = 130,000); TRM-6 cells, insulin promoter-eGFP reporter, imaging; reporter expression induced with tamoxifen; inhibition, % at 2 µM; AID 1273;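 active means inhibition above the mean plus 3 SD, with well images judged a real hit on visual review, cut at about 60% in these data, passing the limit was not always enough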
# Yeast lifespan up: yeast lifespan extension; S. cerevisiae growth with nicotinamide, OD615; deaD strain in restrictive glucose medium; actives 0.68% (n = 130,000); AID 775; inhibition of the nicotinamide effect, % at 10 µM;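 active means inhibition above a set limit, placed 3 SD over the median of all compounds, cut at about 26% in these data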;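 further: 0% = nicotinamide-treated wells and 100% = cells grown without nicotinamide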
#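 assay system = DeaD-strain S. cerevisiae | measured by = absorbance at 615 nm | probe or stimulus = nicotinamide 1.5 mM | buffer or medium = CSMM-D glucose medium, restrictive | times = 48 h at 30 °C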
# RAM network inh: yeast RAM network inhibition; S. cerevisiae dse1pr::URA3 reporter, 5-FOA growth OD615, 2 d; analog-sensitive cbk1-as2 kinase mutant strain; inhibition, % at 50 µM; actives 1.8% (n = 190,000); AID 868;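 active means inhibition above a set limit, 3 SD over mean compound inhibition, cut at about 8.4% in these data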;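 further: 0% = DMSO-only wells with no growth and 100% = 10 µM 1-NA-PP1 full growth; inhibition rescues growth on 5-FOA so higher OD means more RAM inhibition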
# MDM2 E3 inh: blocks human Mdm2 ubiquitin ligase activity. Q00987. cell-based MDM2 ubiquitination luciferase reporter, 2 h; 0 = plate control, 100 = twice control, blank-subtracted. signal enhancement, % at 5 µM. actives 0.11% (n = 210,000). AID 1230;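 active means signal enhancement of 30% or more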;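 further: luminescence tracks abundance of the self-degrading MDM2-luciferase fusion protein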
# Target sequence (Q00987 whole entry, looked up, the tested form may be a part): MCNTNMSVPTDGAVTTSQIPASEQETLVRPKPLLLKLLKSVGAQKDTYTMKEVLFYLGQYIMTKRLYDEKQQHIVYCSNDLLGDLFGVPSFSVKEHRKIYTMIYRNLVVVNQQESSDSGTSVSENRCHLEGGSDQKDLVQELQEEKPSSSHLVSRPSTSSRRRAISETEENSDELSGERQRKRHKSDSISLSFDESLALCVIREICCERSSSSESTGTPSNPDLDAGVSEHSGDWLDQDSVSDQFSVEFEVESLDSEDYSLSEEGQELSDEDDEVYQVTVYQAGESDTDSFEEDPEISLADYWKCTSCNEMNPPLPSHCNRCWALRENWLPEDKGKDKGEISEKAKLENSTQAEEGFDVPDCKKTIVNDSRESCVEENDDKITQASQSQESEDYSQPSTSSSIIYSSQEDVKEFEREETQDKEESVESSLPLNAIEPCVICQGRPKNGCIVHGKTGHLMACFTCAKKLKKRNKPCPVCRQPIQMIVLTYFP
#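 Material: stable MDM2–luciferase fusion reporter cells / Quantity: 2000 cells/well / Dosing: single 5 µM compound dose, 0.2% final DMSO / Buffer or medium: DMEM / Schedule: 4 h cell settling then 2 h compound exposure, 37 °C / Detection: luminescence with SteadyLite reagent, 15 min at room temperature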
# Measles CPE: protection of cells from measles virus; Measles virus-infected cells, CPE protection, absorbance; protection (pct of control), % at 4 µM; actives 1.5% (n = 140,000); AID 841; in the data active means protection mostly above about 24%, no sharp cut-off; inactive means mostly below about 26%
# Starred values were filed as active, the others as inactive; . = not tested or not shown.
SMILES,Yeast growth inh,INS promoter inh,Yeast lifespan up,RAM network inh,MDM2 E3 inh,Measles CPE
CCCCCCS(=O)Cc1ccccc1 (stereo not drawn),-33.5,7.7,-5.9,0.0,-15.6,34.9*
O=C(CN(c1ccccc1F)S(=O)(=O)c1ccccc1)NC1CCCCCC1,-28.1,-33.3,-4.1,10.6*,-9.9,23.8
Cc1ccc(/C=C(\NC(=O)c2ccc(C)cc2)C(=O)NCCCn2ccnc2)cc1,.,38.9,.,0.8,2.1,.
Cc1nn(C)cc1/C=C/C(=O)c1ccc(O)cc1,-9.1,-80.8,-3.5,0.4,7.8,8.8
O=C(NC(=S)Nc1ccc2c(c1)C(=O)c1ccccc1C2=O)c1ccc(F)cc1,35.7,6.7,-4.5,1.1,-6.4,9.2
CCOC(=O)c1cnc(SC)nc1Oc1cccc(NC(=O)c2cccc(Cl)c2Cl)c1,-75.3,-27.3,0.1,9.4*,-13.1,7.2
Cc1nc(CNC(=O)CC2C(=O)NCCN2Cc2cccc(Oc3ccccc3)c2)cs1 (stereo not drawn),.,.,.,-0.9,-2.5,.
CCNC(=O)COC(=O)COc1ccc(Cl)cc1C,-74.0,0.0,-11.6,0.7,-9.0,10.8
COc1ccc(C(C)NC(=O)c2ccccc2)cc1 (stereo not drawn),-63.1,-2.9,83.7*,-0.8,-5.5,4.8
CC(=O)c1ccc(NC(=S)NN2C(C)CCCC2C)cc1 (stereo not drawn),.,.,.,2.7,3.2,.
C=CCNC(=O)c1sccc1Oc1ccc(F)cc1[N+](=O)[O-],.,.,.,-0.5,7.1,.
O=S1(=O)C=C(Oc2ccc3ccccc3c2)c2ccccc21,-3.7,36.8,-14.4,1.7,2.8,66.4*
CCN(CC)S(=O)(=O)c1ccc(Cl)c(NC(=O)COc2ccc(OC)cc2)c1,.,.,.,0.0,12.0,.
CC(NC(=O)/C(C#N)=C/c1ccc(Cl)c([N+](=O)[O-])c1)c1ccccc1 (stereo not drawn),46.3*,.,5.4,4.5,6.4,-0.6
COc1ccccc1CNC(=O)/C=C/c1cc2c(cc1Br)OCO2,-29.1,-26.1,1.8,2.2,0.7,-0.1
N#C/C(=C\c1ccc(OCC(N)=O)cc1)S(=O)(=O)c1ccccc1,.,.,.,1.1,-6.5,.
CN(C)S(=O)(=O)c1ccc(C(=O)NNC(=O)C2COc3ccccc3O2)cc1 (stereo not drawn),.,-2.9,.,3.7,-4.9,.
Cc1cc(/C=C2\SC(N)=NC2=O)c(C)n1-c1ccc(F)cc1,.,.,.,4.7,-3.4,.
COc1ccc(N(C)S(=O)(=O)c2cccc(C(=O)N(C)Cc3ccc(C)o3)c2)cc1,.,.,.,-0.6,-1.2,.
Cc1ccc2nc(NC(=O)C3CCN(S(=O)(=O)c4cnc[nH]4)CC3)sc2c1,-50.4,-83.3,6.3,11.1*,-5.2,10.4
Brc1ccc(N=C/C=C/C=C/Nc2ccc(Br)cc2)cc1,-6.3,79.0*,-1.8,1.5,-16.4,14.1
Cc1ccc(NC(=O)C(C)Sc2nnc(-c3cccnc3)n2-c2ccccc2)cc1 (stereo not drawn),-73.1,.,-9.2,2.3,-5.7,4.8
CC(C)[C@H](NC(=O)Nc1cccc(C(F)(F)F)c1)C(=O)O,-19.2,.,16.5,1.4,-9.7,27.1*
CCSc1nnc(-c2ccccc2NC(C)=O)c(=O)[nH]1,-12.2,71.4*,-12.2,0.0,-7.9,5.7
N/C(Cc1ccc([N+](=O)[O-])cc1)=N\OC(=O)COc1cccc2ccccc12,-12.4,.,-6.5,10.4*,1.0,2.6
NC(=O)C1(N2CCCCC2)CCN(C(=O)CSc2nc3ccccc3[nH]2)CC1,-37.6,-95.3,.,0.1,-5.0,41.2*
O=C(OCCN1C(=O)c2ccccc2C1=O)c1cc(S(=O)(=O)N2CCOCC2)ccc1Cl,-28.0,-7.1,1.0,0.3,-2.5,74.0*
CCOC(=O)c1ccc(N=c2sc(C(=O)OC)cc(=O)n2CCCN2CCOCC2)cc1,-50.9,.,-9.1,0.0,-12.2,4.8
COc1cc(Nc2ccc(C(=O)O)cc2[N+](=O)[O-])cc(OC)c1,-72.5,7.1,7.3,10.3*,-15.6,7.3

# High-throughput results (PubChem BioAssay)
